Measurements: ChEMBL document CHEMBL3351225, “Design, synthesis, and structure-activity and structure-pharmacokinetic relationship studies of novel [6,6,5] tricyclic fused oxazolidinones leading to the discovery of a potent, selective, and orally bioavailable FXa inhibitor” (J Med Chem, 2014)

Columns and labels:
Plasma [1] = experiment: Anticoagulant activity in citrated rabbit plasma assessed as drug concentration required to double plasma clotting time preincubated for 10 mins at 37 degC by coagulometry; assay type: functional, Oryctolagus cuniculus
Procedure, shortened: (§1)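 Test compound or DMSO added to citrated rabbit plasma (3.8% sodium citrate, 10:90 v/v) and preincubated 10 min at 37 °C. PT and aPTT clotting times measured on a coagulometer with commercial kits. Activity expressed as the concentration needed to double plasma clotting time (CT2, μM).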

[2] = AUC (0 to infinity) in Sprague-Dawley rat at 9 mg/kg, po; assay type: ADME, organism-based; parameters: time infinity, dose 9 mg/kg, route oral; conditions: plasma
Procedure, shortened: (§2)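 Male Sprague-Dawley rats, 200−220 g, four per group. Vehicle was 5% DMSO + 5% Tween-80 in 90% saline. The reference drug was given in 10% DMSO + 10% Tween-80 + 80% PEG400 (40% solution in saline). Serial retrobulbar vein samples were quantified by LC-MS. Parameters came from noncompartmental analysis of mean plasma concentrations.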

[3] = AUC (0 to infinity) in Sprague-Dawley rat at 4.5 mg/kg, iv; assay type: ADME, organism-based; parameters: time infinity, dose 4.5 mg/kg, route intravenous; conditions: plasma; procedure, shortened: as §2
Plasma [4] = experiment: Anticoagulant activity in citrated rabbit plasma assessed as activated partial thromboplastin time preincubated for 10 mins at 37 degC by coagulometry; assay type: functional, Oryctolagus cuniculus; procedure, shortened: as §1
[5] = Oral bioavailability in Sprague-Dawley rat at 9 mg/kg; assay type: ADME, organism-based; conditions: in vivo; procedure, shortened: as §2
[6] = Plasma clearance in Sprague-Dawley rat at 4.5 mg/kg, iv; assay type: ADME, organism-based; parameters: dose 4.5 mg/kg, route intravenous; procedure, shortened: as §2
[7] = Cmax in Sprague-Dawley rat at 9 mg/kg, po; assay type: ADME, organism-based; parameters: dose 9 mg/kg, route oral; conditions: in vivo; procedure, shortened: as §2
[8] = Elimination half life in Sprague-Dawley rat at 4.5 mg/kg, iv; assay type: ADME, organism-based; parameters: dose 4.5 mg/kg, route intravenous; conditions: in vivo, read-out: beta t1/2 (converted); procedure, shortened: as §2
[9] = Tmax in Sprague-Dawley rat at 9 mg/kg, po; assay type: ADME, organism-based; parameters: dose 9 mg/kg, route oral; conditions: in vivo; procedure, shortened: as §2
Coagulation factor X = Coagulation factor X (Homo sapiens, UniProt P00742); experiment: Inhibition of human factor 10a using N-Z-D-Arg-Gly-Arg-pNA, S-2765 chromogenic substrate
Chain of Coagulation factor X (P00742 41-179 limits assumed): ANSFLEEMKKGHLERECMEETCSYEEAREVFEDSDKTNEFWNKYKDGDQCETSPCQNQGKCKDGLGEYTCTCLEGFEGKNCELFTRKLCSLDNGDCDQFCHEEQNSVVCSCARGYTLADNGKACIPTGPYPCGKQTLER
Chain of Coagulation factor X (P00742 235-488 limits assumed): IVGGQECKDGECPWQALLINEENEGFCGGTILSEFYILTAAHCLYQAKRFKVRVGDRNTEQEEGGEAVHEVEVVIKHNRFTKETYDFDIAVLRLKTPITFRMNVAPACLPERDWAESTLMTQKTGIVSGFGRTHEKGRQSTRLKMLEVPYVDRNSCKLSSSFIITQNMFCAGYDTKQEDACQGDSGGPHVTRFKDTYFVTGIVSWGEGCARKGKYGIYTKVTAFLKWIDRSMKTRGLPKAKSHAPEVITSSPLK

[10] = Elimination half life in Sprague-Dawley rat at 9 mg/kg, po; assay type: ADME, organism-based; parameters: dose 9 mg/kg, route oral; conditions: in vivo, read-out: beta t1/2 (converted); procedure, shortened: as §2
[11] = Volume of distribution at steady state in Sprague-Dawley rat at 4.5 mg/kg, iv; assay type: ADME, organism-based; parameters: dose 4.5 mg/kg, route intravenous; conditions: in vivo, read-out: Vdss; procedure, shortened: as §2

| SMILES | Activity (Plasma [1]) | AUC(0-inf) [2] | AUC(0-inf) [3] | 2aPTT (Plasma [4]) | bioavailability [5] | clearance [6] | Cmax [7] | half-life [8] | Tmax [9] | IC50 (Coagulation factor X) | half-life [10] | Vd [11] |
| --- | --- | --- | --- | --- | --- | --- | --- | --- | --- | --- | --- | --- |
| O=C(NC[C@@H]1OC(=O)N2c3ccc(N4CCCCC4=O)cc3OC[C@@H]12)c1ccc(Cl)s1 | 0.42 µM | 28500 ng·h/mL | 33600 ng·h/mL | 1.63 µM | 42% | 2.28 mL/min/kg | – | – | – | – | – | – |
| CS(=O)(=O)c1ccccc1-c1ccc2c(c1)OC[C@H]1[C@H](CNC(=O)c3ccc(Cl)s3)OC(=O)N21 | 5.88 µM | 24500 ng·h/mL | 43900 ng·h/mL | 4.65 µM | 27.3% | 1.72 mL/min/kg | 6760 ng/mL | 0.88 h | 1 h | 0.0376 µM | 1.43 h | 0.169 L/kg |
